# Data taken from ChEMBL document CHEMBL4130351, “Novel pyrazolopyrimidines: Synthesis, in vitro cytotoxic activity and mechanistic investigation” (Eur J Med Chem, 2017).
# pIC50: −log10 of the molar value.
# Assays:
# [1] = system: MCF7; test: Cytotoxicity against human MCF7 cells assessed as reduction in cell viability after 72 hrs by MTT assay; assay type: functional, cell-based; details: MCF7, 72 h
# Method in brief: (§1)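 MCF-7 and HepG2 cells in exponential growth were trypsinized and seeded at 1000–2000 cells/well, then incubated 24 h at 37 °C. Compound exposure was 72 h at 0.1, 10, 100 and 1000 μM. Cells took up 5% MTT for 2 h, and formazan was dissolved in acidified isopropanol for 30 min at room temperature. A570 was read, viability expressed as % of control, and IC50 obtained by curve fitting.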
# [2] = system: HepG2; test: Cytotoxicity against human HepG2 cells assessed as reduction in cell viability after 72 hrs by MTT assay; assay type: functional, cell-based; details: HepG2, 72 h; method in brief: as §1
# [3] = system: HepG2; test: Induction of apoptosis in human HepG2 cells assessed as early apoptotic cells at 0.4 uM after 48 hrs by Annexin V/propidium iodide double staining-based flow cytometry (reference value: 0.61 %); assay type: functional
# Method in brief: (§2)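 MCF-7 exposed at 1.4 μM or HepG2 at 0.4 μM for 24 or 48 h. Cells were collected in PBS, fixed in ice-cold 70% ethanol, washed, then resuspended in PI staining solution containing 0.1 mg/mL RNase plus PE-Annexin V. Staining was 10 min in the dark at 37 °C, followed by FACSCalibur flow cytometry.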
# [4] = system: HepG2; test: Induction of apoptosis in human HepG2 cells assessed as necrotic cells at 0.4 uM after 48 hrs by Annexin V/propidium iodide double staining-based flow cytometry (reference value: 0.09 %); assay type: functional; method in brief: as §2
# [5] = system: HepG2; test: Induction of apoptosis in human HepG2 cells at 0.4 uM after 24 hrs by Annexin V/propidium iodide double staining-based flow cytometry (reference value: 0.84%); assay type: functional; method in brief: as §2
# [6] = system: HepG2; test: Cell cycle arrest in human HepG2 cells assessed as accumulation at G0/G1 phase at 0.4 uM after 24 hrs by propidium iodide staining-based flow cytometry (reference value: 73.11%); assay type: functional
# [7] = target: Cyclin-dependent kinase 2 (Homo sapiens) (UniProt P24941); test: Inhibition of CDK2 (unknown origin) at 0.1 uM by CDKN2A antibody-based spectrophotometry
# Method in brief: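 Sandwich enzyme immunoassay using a plate pre-coated with CDKN2A-specific antibody. Detection used a biotinylated anti-CDKN2A antibody, then avidin-HRP and substrate; the reaction was stopped and read at 450 nm. Compound levels tested were 0.004, 0.02, 0.1, 0.4 and 0.5 ug/mL, reported as % inhibition. IC50 was derived by Boltzmann sigmoidal nonlinear regression.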
# [8] = target: Cyclin-dependent kinase 2 (Homo sapiens) (UniProt P24941); test: Inhibition of CDK2 (unknown origin) at 0.4 uM by CDKN2A antibody-based spectrophotometry
# [9] = system: HepG2; test: Induction of apoptosis in human HepG2 cells assessed as caspase-3 activation at 0.4 uM after 10 mins by ELISA relative to control; assay type: functional
# Method in brief: (§3)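 MCF-7 treated at 1.4 μM or HepG2 at 0.4 μM. Cells were trypsinized, rinsed in PBS, pelleted (105–106 cells) and resuspended in 1 mL PBS. Lysis was by three freeze/thaw cycles, followed by a 1500×g spin for 10 min at 2–8 °C. Active caspase-3 (cleaved at Asp175/Ser176) in the lysate was quantified by sandwich ELISA with an anti-rabbit HRP step, read at 450 nm, in pg/mL against control.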
# [10] = system: HepG2; test: Induction of apoptosis in human HepG2 cells assessed as necrotic cells at 0.4 uM after 24 hrs by Annexin V/propidium iodide double staining-based flow cytometry (reference value: 0.09 %); assay type: functional; method in brief: as §2
# [11] = system: HepG2; test: Cell cycle arrest in human HepG2 cells assessed as accumulation at S phase at 0.4 uM after 24 hrs by propidium iodide staining-based flow cytometry (reference value: 21.69%); assay type: functional
# [12] = target: Cyclin-dependent kinase inhibitor 1B (Homo sapiens) (UniProt P46527); test: Activation of human P27kip1 at 0.40 uM using TMB as substrate by ELISA (reference value: 0%)
# Cyclin-dependent kinase inhibitor 1B (Homo sapiens), sequence (P46527 whole entry): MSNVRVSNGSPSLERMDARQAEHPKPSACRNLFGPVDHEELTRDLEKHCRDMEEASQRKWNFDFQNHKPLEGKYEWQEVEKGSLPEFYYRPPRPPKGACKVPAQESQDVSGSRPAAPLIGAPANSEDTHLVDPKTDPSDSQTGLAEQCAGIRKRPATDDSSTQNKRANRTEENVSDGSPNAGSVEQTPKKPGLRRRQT
# Method in brief: (§4)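 Sandwich ELISAs on treated cells for p21Cip1 and p27Kip1: antibody-coated wells, detecting antibody, then HRP conjugate, with incubation and washing between steps. TMB substrate, reaction stopped, absorbance read at 450 nm. Output is residual concentration in pg/mL, expressed as % activation over untreated control.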
# [13] = target: Cyclin-dependent kinase 2 (Homo sapiens) (UniProt P24941); test: Inhibition of CDK2 (unknown origin) at 0.02 uM by CDKN2A antibody-based spectrophotometry
# [14] = system: HepG2; test: Cell cycle arrest in human HepG2 cells assessed as accumulation at S phase at 0.4 uM after 48 hrs by propidium iodide staining-based flow cytometry (reference value: 21.69%); assay type: functional
# [15] = system: HepG2; test: Induction of apoptosis in human HepG2 cells at 0.4 uM after 48 hrs by Annexin V/propidium iodide double staining-based flow cytometry (reference value: 0.84%); assay type: functional; method in brief: as §2
# [16] = system: HepG2; test: Induction of apoptosis in human HepG2 cells assessed as late apoptotic cells at 0.4 uM after 24 hrs by Annexin V/propidium iodide double staining-based flow cytometry (reference value: 0.14 %); assay type: functional; method in brief: as §2
# [17] = target: Cyclin-dependent kinase 2 (Homo sapiens) (UniProt P24941); test: Inhibition of CDK2 (unknown origin) at 0.004 uM by CDKN2A antibody-based spectrophotometry
# [18] = system: HepG2; test: Induction of apoptosis in human HepG2 cells assessed as viable cells at 0.4 uM after 48 hrs by Annexin V/propidium iodide double staining-based flow cytometry (reference value: 99.16 %); assay type: functional; details: HepG2, 48 h, read-out: Activity; method in brief: as §2
# [19] = system: HepG2; test: Induction of apoptosis in human HepG2 cells assessed as early apoptotic cells at 0.4 uM after 24 hrs by Annexin V/propidium iodide double staining-based flow cytometry (reference value: 0.61 %); assay type: functional; method in brief: as §2
# [20] = target: Cyclin-dependent kinase 2 (Homo sapiens) (UniProt P24941); test: Inhibition of CDK2 (unknown origin) at 0.5 uM by CDKN2A antibody-based spectrophotometry
# [21] = system: HepG2; test: Cell cycle arrest in human HepG2 cells assessed as accumulation at G2/M phase at 0.4 uM after 48 hrs by propidium iodide staining-based flow cytometry (reference value: 4.36%); assay type: functional
# [22] = system: HepG2; test: Induction of apoptosis in human HepG2 cells assessed as viable cells at 0.4 uM after 24 hrs by Annexin V/propidium iodide double staining-based flow cytometry (reference value: 99.16 %); assay type: functional; details: HepG2, 24 h, read-out: Activity; method in brief: as §2
# [23] = system: HepG2; test: Cell cycle arrest in human HepG2 cells assessed as accumulation at G0/G1 phase at 0.4 uM after 48 hrs by propidium iodide staining-based flow cytometry (reference value: 73.11%); assay type: functional
# [24] = system: HepG2; test: Induction of apoptosis in human HepG2 cells assessed as late apoptotic cells at 0.4 uM after 48 hrs by Annexin V/propidium iodide double staining-based flow cytometry (reference value: 0.14 %); assay type: functional; method in brief: as §2
# [25] = target: Cyclin-dependent kinase inhibitor 1 (Homo sapiens) (UniProt P38936); test: Activation of human P21cip1 at 0.40 uM using TMB as substrate by ELISA (reference value: 0%); method in brief: as §4
# Cyclin-dependent kinase inhibitor 1 (Homo sapiens), sequence (P38936 whole entry): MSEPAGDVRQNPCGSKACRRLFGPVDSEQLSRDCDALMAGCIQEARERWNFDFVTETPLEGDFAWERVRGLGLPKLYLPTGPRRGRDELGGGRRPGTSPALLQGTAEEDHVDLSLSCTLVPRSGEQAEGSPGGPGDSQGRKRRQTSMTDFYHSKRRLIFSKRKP
# [26] = system: HepG2; test: Cell cycle arrest in human HepG2 cells assessed as accumulation at G2/M phase at 0.4 uM after 24 hrs by propidium iodide staining-based flow cytometry (reference value: 4.36%); assay type: functional
# [27] = system: MCF7; test: Induction of apoptosis in human MCF7 cells at 1.4 uM after 48 hrs by Annexin V/propidium iodide double staining-based flow cytometry (reference value: 0.62%); assay type: functional; method in brief: as §2
# [28] = system: MCF7; test: Cell cycle arrest in human MCF7 cells assessed as accumulation at G2/M phase at 1.4 uM after 24 hrs by propidium iodide staining-based flow cytometry (reference value: 5.23%); assay type: functional
# [29] = system: MCF7; test: Induction of apoptosis in human MCF7 cells assessed as necrotic cells at 1.4 uM after 48 hrs by Annexin V/propidium iodide double staining-based flow cytometry (reference value: 0.05 %); assay type: functional; method in brief: as §2
# [30] = system: MCF7; test: Induction of apoptosis in human MCF7 cells assessed as late apoptotic cells at 1.4 uM after 48 hrs by Annexin V/propidium iodide double staining-based flow cytometry (reference value: 0.18 %); assay type: functional; method in brief: as §2
# [31] = system: MCF7; test: Induction of apoptosis in human MCF7 cells at 1.4 uM after 24 hrs by Annexin V/propidium iodide double staining-based flow cytometry (reference value: 0.62%); assay type: functional; method in brief: as §2
# [32] = system: MCF7; test: Induction of apoptosis in human MCF7 cells assessed as viable cells at 1.4 uM after 48 hrs by Annexin V/propidium iodide double staining-based flow cytometry (reference value: 99.38 %); assay type: functional; details: MCF7, 48 h, read-out: Activity; method in brief: as §2
# [33] = system: MCF7; test: Induction of apoptosis in human MCF7 cells assessed as viable cells at 1.4 uM after 24 hrs by Annexin V/propidium iodide double staining-based flow cytometry (reference value: 99.38 %); assay type: functional; details: MCF7, 24 h, read-out: Activity; method in brief: as §2
# [34] = system: MCF7; test: Cell cycle arrest in human MCF7 cells assessed as accumulation at S phase at 1.4 uM after 48 hrs by propidium iodide staining-based flow cytometry (reference value: 22.45%); assay type: functional
# [35] = system: MCF7; test: Cell cycle arrest in human MCF7 cells assessed as accumulation at S phase at 1.4 uM after 24 hrs by propidium iodide staining-based flow cytometry (reference value: 22.45%); assay type: functional
# [36] = system: MCF7; test: Cell cycle arrest in human MCF7 cells assessed as accumulation at G0/G1 phase at 1.4 uM after 24 hrs by propidium iodide staining-based flow cytometry (reference value: 71.70%); assay type: functional
# [37] = system: MCF7; test: Induction of apoptosis in human MCF7 cells assessed as early apoptotic cells at 1.4 uM after 24 hrs by Annexin V/propidium iodide double staining-based flow cytometry (reference value: 0.39 %); assay type: functional; method in brief: as §2
# [38] = system: MCF7; test: Induction of apoptosis in human MCF7 cells assessed as late apoptotic cells at 1.4 uM after 24 hrs by Annexin V/propidium iodide double staining-based flow cytometry (reference value: 0.18 %); assay type: functional; method in brief: as §2
# [39] = system: MCF7; test: Cell cycle arrest in human MCF7 cells assessed as accumulation at G2/M phase at 1.4 uM after 48 hrs by propidium iodide staining-based flow cytometry (reference value: 5.23%); assay type: functional
# [40] = system: MCF7; test: Induction of apoptosis in human MCF7 cells assessed as caspase-3 activation at 1.4 uM after 10 mins by ELISA relative to control; assay type: functional; method in brief: as §3
# [41] = system: MCF7; test: Induction of apoptosis in human MCF7 cells assessed as early apoptotic cells at 1.4 uM after 48 hrs by Annexin V/propidium iodide double staining-based flow cytometry (reference value: 0.39 %); assay type: functional; method in brief: as §2
# [42] = system: MCF7; test: Cell cycle arrest in human MCF7 cells assessed as accumulation at G0/G1 phase at 1.4 uM after 48 hrs by propidium iodide staining-based flow cytometry (reference value: 71.70%); assay type: functional
# [43] = system: MCF7; test: Induction of apoptosis in human MCF7 cells assessed as necrotic cells at 1.4 uM after 24 hrs by Annexin V/propidium iodide double staining-based flow cytometry (reference value: 0.05 %); assay type: functional; method in brief: as §2
structure (smiles),measurement,setting,value
NC(=O)c1cnn(-c2ccc(S(N)(=O)=O)cc2)c1N,pIC50,[1],< 4.00
same,pIC50,[2],< 4.00
N#Cc1cnn(-c2ccc(S(N)(=O)=O)cc2)c1N,pIC50,[1],< 4.00
same,pIC50,[2],< 4.00
N=c1[nH]c(=O)[nH]c2c1cnn2-c1ccc(S(N)(=O)=O)cc1,Activity,[3],9.76%
same,Activity,[4],1.03%
same,Activity,[5],13.92%
same,pIC50,[1],< 4.00
same,Activity,[6],36.55%
same,inhibition,[7],53.1%
same,inhibition,[8],68.8%
same,fold change (FC),[9],36
same,Activity,[10],1.29%
same,Activity,[11],25.66%
same,Activity,[12],8.5%
same,inhibition,[13],39%
same,pIC50,[2],6.40
same,Activity,[14],24.67%
same,Activity,[15],16.71%
same,Activity,[16],4.79%
same,inhibition,[17],12.6%
same,viability at 0.4 µM,[18],83.3%
same,Activity,[19],7.64%
same,inhibition,[20],81.8%
same,Activity,[21],48.91%
same,viability at 0.4 µM,[22],86.3%
same,Activity,[23],9.62%
same,Activity,[24],5.92%
same,Activity,[25],10.1%
same,Activity,[26],23.78%
NS(=O)(=O)c1ccc(-n2ncc3c(=O)[nH]c(-c4ccc(Cl)cc4)nc32)cc1,pIC50,[1],5.60
same,pIC50,[2],4.62
COc1ccc(-c2nc3c(cnn3-c3ccc(S(N)(=O)=O)cc3)c(=O)[nH]2)cc1,Activity,[27],11.61%
same,pIC50,[1],5.85
same,Activity,[28],0%
same,Activity,[29],1.48%
same,Activity,[30],3.64%
same,Activity,[31],7.38%
same,viability at 1.4 µM,[32],88.4%
same,viability at 1.4 µM,[33],72.6%
same,Activity,[34],16.09%
same,Activity,[35],27.92%
same,Activity,[36],64.7%
same,Activity,[37],4.39%
same,Activity,[38],2.58%
same,pIC50,[2],< 4.00
same,Activity,[39],0%
same,fold change (FC),[40],32
same,Activity,[41],6.49%
same,Activity,[42],72.3%
same,Activity,[43],0.41%
